The source of these data is PubChem BioAssay.

Test [1] in a line: SK-BR-3 cell growth inhibitors, pilot screen, 24 h, human (AID 572;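 active = viability at or below 10% of carrier control in both of two separate runs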;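 also: compound exposure lasted between 18 and 24 h rather than exactly 24 h; 100% = carrier-treated control wells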). Particulars: SK-BR-3 viability, CellTiter-Glo luminescence, at 10 µM, stronger effect = lower value.
Test [2] can be described thus: HUVEC growth inhibition – cell-based, human, primary screen (AID 575).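 Also: 100% = median of untreated cell wells with 0.1% DMSO on each plate.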 The settings on record: HUVEC proliferation, CellTiter-Glo luminescence, 72 h; at 10 µM; stronger effect = lower value. A digest of the protocol:
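Test system: primary human umbilical vein endothelial cells. Quantity: 1250 cells/well. Compound: single 10 µM dose, 0.1% DMSO, from 5x medium stock. Timing: 72 h treatment at 37 °C. Detection: ATP-based CellTiter-Glo luminescent read. Benchmarks: vehicle and MePR control wells. Format: 384-well plates coated with collagen.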

A short description of test [3]: growth inhibitors of H69AR lung tumor, primary screen, human, duplicate replicates (AID 580;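 active = viability at or under a set limit in both replicates, limit being median viability minus 3 SD, cut at about 48% in these data, passing the limit was not always enough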;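 also: 100% = mean luminescence of untreated wells and 0% = no signal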). The settings on record: H69AR lung tumor cells viability, ATP luminescence, 72 h; at 10 µM; stronger effect = lower value.
Test [4] in a line: reversal of MRP1-mediated doxorubicin resistance, pilot screen, H69AR cells, doxorubicin co-treatment (AID 601;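 active = viability loss from added drug above about 55%, and viability with drug at most 40%, in both replicates, limit read from the data, passing the limit was not always enough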). The settings on record: CellTiter-Glo, 72 h, at 10 µM; for differential viability (reversal): stronger effect = higher value.
Test [5] in a line: 384-well plate pilot, post-Golgi transport modulator project, inhibition of yeast transport mutant growth (AID 636; in the data active = inhibition above about 31%). The settings on record: absorbance 615 nm, about 18 h, stronger effect = higher value.
Test [6] can be described thus: growth suppression of yeast trafficking mutant, preliminary HTS, modulators of trafficking downstream of Golgi apparatus project, 1536-format plate, OD 615 nm (AID 637; in the data active = inhibition above about 30%). Particulars: yeast transport mutant growth, absorbance 615 nm, 18 h; stronger effect = higher value.
The mark [7] stands for this setting: H69AR cells + 2 uM doxorubicin, measured here: viability with 2 uM doxorubicin, stronger effect = lower value.
The mark [8] stands for this setting: H69AR cells, compound alone cytotoxicity.

Calls of active or inactive are those of the source.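 The calls were made as follows, unless noted: active = viability at or below 30% in both replicate assays; inconclusive = viability at or below 30% in just one of the two assays; inactive = the rest.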

As for `CC1(C)S[C@@H]2[C@H](NC(=O)[C@H](C(=O)O)c3ccsc3)C(=O)N2[C@H]1C(=O)O`, the viability in test [1] is 105% (inactive); in test [2] it was 91.5% (inactive); in test [3] it was 102% (inactive); in test [4] (setting [7]), 99.3%; in test [4] (setting [8]), 102%. The differential viability (reversal) in test [4] (H69AR cells + 2 uM doxorubicin) was 2.32% (inactive). The figures for the inhibition in test [5] and in test [6] were -0.26% (inactive) and -0.17% (inactive), respectively.

In the case of `C#CCSc1nc(-c2cccs2)ccc1C#N`, the viability in test [1] was 91% (inactive); in test [2], 95.1% (inactive); in test [3] it was 71.4% (inactive); in test [4] (setting [7]), 93.9%; in test [4] (setting [8]) it was 71.4%. Besides, the differential viability (reversal) in test [4] (H69AR cells + 2 uM doxorubicin) was -22.5% (inactive). Besides, the values for the inhibition in test [5] and in test [6] were -0.96% (inactive) and 21.8% (inactive), respectively.

On to `C=CCn1c(SCn2nnc3ccccc3c2=O)nnc1-c1ccc(Br)cc1`, for which the viability in test [1] is 97% (inactive); in test [2] it was 94.2% (inactive); in test [3], 89.1% (inactive); in test [4] (setting [7]), 82%; in test [4] (setting [8]), 89.1%. In addition, in test [4] (H69AR cells + 2 uM doxorubicin), the differential viability (reversal) is 7.09% (inactive). Also, the figures for the inhibition in test [5] and in test [6] were 43.2% (active) and 31.6% (active), respectively.

`Clc1cccc(Cl)c1COc1ccncc1`: the viability in test [1] was 88% (inactive); in test [2], 91.5% (inactive); in test [3], 97.2% (inactive); in test [4] (setting [7]), 94.3%; in test [4] (setting [8]), 97.2%. The differential viability (reversal) in test [4] (H69AR cells + 2 uM doxorubicin) was 2.84% (inactive). The inhibition in test [5] was 0.82% (inactive); in test [6], 27.4% (inactive).

For `O=C(CN1CCN(c2ccc(F)cc2)CC1)OCc1ccccc1`, the viability was 95% (inactive) in test [1]; 105% (inactive) in test [2]; 92.6% (inactive) in test [3]; 84.7% in test [4] (setting [7]); 92.6% in test [4] (setting [8]). Moreover, the differential viability (reversal) in test [4] (H69AR cells + 2 uM doxorubicin) is 7.9% (inactive). Moreover, the inhibition is -4.4% (inactive) in test [5] and 3.64% (inactive) in test [6].

With `CCOC(=O)c1sc(NC(=O)CSc2ncn(-c3ccccc3)n2)nc1C`, the viability in test [1] was 109% (inactive); in test [2], 97.5% (inactive); in test [3], 82.9% (inactive); in test [4] (setting [7]), 88.1%; in test [4] (setting [8]) it was 82.9%. Moreover, in test [4] (H69AR cells + 2 uM doxorubicin), the differential viability (reversal) is -5.19% (inactive). The inhibition in test [5] is -7.95% (inactive); in test [6], 3.09% (inactive).

`CCOc1nc(-c2ccccc2O)nc2ccccc12`: the viability in test [1] is 68% (inactive); in test [2] it was 108% (inactive); in test [3] it was 100% (inactive); in test [4] (setting [7]), 99.5%; in test [4] (setting [8]), 100%. Besides, the differential viability (reversal) in test [4] (H69AR cells + 2 uM doxorubicin) was 0.64% (inactive). In addition, the values for the inhibition in test [5] and in test [6] were 1.23% (inactive) and 0.55% (inactive), respectively.

Regarding `Fc1cccc(NCc2cn3ccccc3n2)c1`, the viability in test [1] was 81% (inactive); in test [2], 105% (inactive); in test [3], 87.6% (inactive); in test [4] (setting [7]) it was 89.2%; in test [4] (setting [8]), 87.6%. The differential viability (reversal) in test [4] (H69AR cells + 2 uM doxorubicin) was -1.66% (inactive). Further, the inhibition in test [5] was -5% (inactive); in test [6], 21.4% (inactive).

`Cc1cccc2c(=O)oc(-c3ccc4c(c3)C(=O)N(CC3CCCO3)C4=O)nc12` (stereo unspecified): the viability was 95% (inactive) in test [1]; 101% (inactive) in test [2]; 98.7% (inactive) in test [3]; 92.8% in test [4] (setting [7]); 98.7% in test [4] (setting [8]). For the same molecule, in test [4] (H69AR cells + 2 uM doxorubicin), the differential viability (reversal) was 5.85% (inactive). Further, the inhibition in test [5] is -4.25% (inactive); in test [6], 6.77% (inactive).

As to `COCCNC(=S)c1ccc(OC)cc1`, the viability in test [1] is 118% (inactive); in test [2], 112% (inactive); in test [3], 86% (inactive); in test [4] (setting [7]), 77.1%; in test [4] (setting [8]), 86%. In addition, in test [4] (H69AR cells + 2 uM doxorubicin), the differential viability (reversal) was 8.94% (inactive). Also, the inhibition is -8.27% (inactive) in test [5] and 5.27% (inactive) in test [6].

Take `CCC(=O)Nc1nn(C)c2nc3c(C)cccc3cc12`: the viability in test [1] was 92% (inactive); in test [2] it was 105% (inactive); in test [3] it was 104% (inactive); in test [4] (setting [7]) it was 86.4%; in test [4] (setting [8]), 104%. Further, the differential viability (reversal) in test [4] (H69AR cells + 2 uM doxorubicin) is 17.2% (inactive). Further, the values for the inhibition in test [5] and in test [6] were -3.47% (inactive) and -4.18% (inactive), respectively.

With `COC(=O)C1=C(C)N(Cc2ccco2)C(=O)C1`, the viability was 96% (inactive) in test [1]; 103% (inactive) in test [2]; 96.1% (inactive) in test [3]; 90.7% in test [4] (setting [7]); 96.1% in test [4] (setting [8]). In test [4] (H69AR cells + 2 uM doxorubicin), the differential viability (reversal) was 5.42% (inactive). The inhibition was -7.53% (inactive) in test [5] and 5.82% (inactive) in test [6].
